The text below walks through data of ChEMBL document CHEMBL1132602, “Identification of novel classes of protein kinase inhibitors using combinatorial peptide chemistry based on functional genomics knowledge” (J Med Chem, 1999).

Experiment [1] deals with Myosin light chain kinase, smooth muscle (Gallus gallus, UniProt P11799). Briefly: Inhibitory activity against MLCK (smooth muscle myosin light chain kinase).
Experiment [2] is described as follows: Ratio of the inhibitory concentrations against CaMPKII and MLCK. IC50 (CaMPKII ) / IC50 (MLCK). The procedure, abridged: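 Ratio of IC50 values from the two radiometric assays, both with 0.2 mM [γ-32P]ATP and 20 μM peptide substrate. CaMPKII was activated with 30 μM CaM and 2 mM CaCl2 and run 8 min. Chicken gizzard MLCK was activated with 1 μM CaM and 5 μM CaCl2 and run 20 min. Both at 25 °C, IC50 from 15–85% activity regression.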

The next experiment addresses CaM kinase II (Homo sapiens, UniProt Q13557+Q13555+Q13554+Q9UQM7). The experiment in a line: Inhibitory activity against CaMPKII (Calcium/calmodulin-dependent protein kinase type II). The experiment is classed as protein assay.

Starred links: 1 amine or outer side, 2 acyl side, 3 side chain; linkers in the order of their positions; H or OH if unused. Non-standard residues stand in square brackets, D forms with d. Residues, ends and D or L forms follow the SMILES beside them. X1 = O=C(C1CCC(N[*:1])CC1)[*:2]

Sequence of Myosin light chain kinase, smooth muscle (P11799 whole entry): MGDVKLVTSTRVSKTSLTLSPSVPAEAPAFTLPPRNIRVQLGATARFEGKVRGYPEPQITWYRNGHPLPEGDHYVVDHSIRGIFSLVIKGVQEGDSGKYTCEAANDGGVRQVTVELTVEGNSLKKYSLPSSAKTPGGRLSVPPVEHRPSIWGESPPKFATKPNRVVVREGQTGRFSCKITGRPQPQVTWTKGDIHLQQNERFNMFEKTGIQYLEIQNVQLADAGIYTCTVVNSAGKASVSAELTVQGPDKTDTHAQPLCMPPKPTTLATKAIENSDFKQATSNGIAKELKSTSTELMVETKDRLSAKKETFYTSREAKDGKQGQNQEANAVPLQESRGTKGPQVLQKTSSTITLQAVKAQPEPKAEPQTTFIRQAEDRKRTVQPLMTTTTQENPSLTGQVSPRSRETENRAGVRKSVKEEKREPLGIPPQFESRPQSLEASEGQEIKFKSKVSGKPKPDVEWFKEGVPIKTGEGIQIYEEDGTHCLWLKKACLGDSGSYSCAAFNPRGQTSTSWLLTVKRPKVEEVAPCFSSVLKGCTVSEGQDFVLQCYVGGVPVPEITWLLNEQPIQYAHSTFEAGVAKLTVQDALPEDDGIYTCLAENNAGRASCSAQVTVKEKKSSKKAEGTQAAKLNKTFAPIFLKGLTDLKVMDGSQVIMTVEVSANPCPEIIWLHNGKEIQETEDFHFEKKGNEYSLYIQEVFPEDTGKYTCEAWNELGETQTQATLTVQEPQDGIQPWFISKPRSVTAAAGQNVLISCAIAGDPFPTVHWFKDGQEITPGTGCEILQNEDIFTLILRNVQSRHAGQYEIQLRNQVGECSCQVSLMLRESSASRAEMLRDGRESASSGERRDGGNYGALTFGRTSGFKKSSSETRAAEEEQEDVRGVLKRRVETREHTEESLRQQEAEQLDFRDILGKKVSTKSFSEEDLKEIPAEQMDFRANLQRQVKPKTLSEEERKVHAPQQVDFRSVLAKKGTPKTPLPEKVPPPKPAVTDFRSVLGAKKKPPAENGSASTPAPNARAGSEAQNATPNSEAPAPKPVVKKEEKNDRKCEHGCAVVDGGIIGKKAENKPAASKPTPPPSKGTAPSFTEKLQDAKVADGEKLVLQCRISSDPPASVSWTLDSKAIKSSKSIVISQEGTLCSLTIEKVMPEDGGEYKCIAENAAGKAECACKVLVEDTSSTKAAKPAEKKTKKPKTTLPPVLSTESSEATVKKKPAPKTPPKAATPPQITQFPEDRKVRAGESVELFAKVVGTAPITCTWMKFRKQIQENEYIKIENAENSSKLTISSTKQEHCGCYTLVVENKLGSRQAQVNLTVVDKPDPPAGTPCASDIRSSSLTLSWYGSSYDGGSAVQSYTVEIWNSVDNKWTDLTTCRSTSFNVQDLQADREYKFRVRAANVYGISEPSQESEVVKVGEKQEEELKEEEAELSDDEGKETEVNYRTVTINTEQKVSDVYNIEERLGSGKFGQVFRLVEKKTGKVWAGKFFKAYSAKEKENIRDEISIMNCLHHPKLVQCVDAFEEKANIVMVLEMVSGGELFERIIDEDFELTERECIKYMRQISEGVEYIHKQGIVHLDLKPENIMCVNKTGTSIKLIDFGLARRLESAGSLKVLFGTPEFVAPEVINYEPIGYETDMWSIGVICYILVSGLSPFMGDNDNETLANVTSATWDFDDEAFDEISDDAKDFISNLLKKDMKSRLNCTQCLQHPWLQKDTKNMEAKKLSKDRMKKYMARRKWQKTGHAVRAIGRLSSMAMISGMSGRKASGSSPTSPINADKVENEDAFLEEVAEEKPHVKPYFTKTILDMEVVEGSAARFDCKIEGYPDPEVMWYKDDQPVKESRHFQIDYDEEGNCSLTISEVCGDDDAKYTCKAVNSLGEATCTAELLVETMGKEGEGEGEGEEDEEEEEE

As a reminder, the IC50 is the concentration that inhibits the measured activity by half. `N=C(N)NCCC[C@H](NC(=O)C1CCC(NC(=O)C2CCC(NC(=O)C3CCC(NC(=O)[C@H](CCCCN)NC(=O)[C@H](CCCCN)NC(=O)[C@@H](N)CCCNC(=N)N)CC3)CC2)CC1)C(=O)N[C@@H](CCCNC(=N)N)C(=O)N[C@@H](CCCCN)C(N)=O` (stereo not given in full) (H-RKK[X1][X1][X1]RRK-NH2) yielded an IC50 in experiment [1] of 20000 nM.
For the molecule H-RKKYKSRRK-NH2 [listing 1 of 2 here], the Ratio in experiment [2] was over 1330. Besides, at CaM kinase II, the IC50 is over 200000 nM.
As for `NCCCC[C@H](NC(=O)[C@H](CCCN=C(N)N)NC(=O)[C@H](CCCN=C(N)N)NC(=O)C1CCC(NC(=O)[C@H](CCCCN)NC(=O)C2CCC(NC(=O)[C@H](CCCCN)NC(=O)[C@H](CCCCN)NC(=O)[C@@H](N)CCCN=C(N)N)CC2)CC1)C(N)=O` (stereo not given in full) (H-RKK[X1]K[X1]RRK-NH2), the IC50 was 20000 nM in experiment [1] and over 200000 nM on CaM kinase II. In addition, in experiment [2], the Ratio was over 10.
H-RKKYKHRRK-NH2: the results for the IC50 (in experiment [1]; on CaM kinase II) were 290 nM and 16200 nM, respectively. Besides, the Ratio in experiment [2] stood at 56.
Take `CC[C@@H](C)[C@H](NC(=O)[C@H](CCCCN)NC(=O)[C@H](Cc1ccc(O)cc1)NC(=O)[C@H](CCCCN)NC(=O)[C@H](CCCCN)NC(=O)[C@@H](N)CCCN=C(N)N)C(=O)N[C@@H](CCCN=C(N)N)C(=O)N[C@@H](CCCN=C(N)N)C(=O)N[C@@H](CCCCN)C(N)=O`: in experiment [2], the Ratio came out at 359.
In the case of H-RKKYKYRRK-NH2, the half-inhibitory concentration (IC50) in experiment [1] was 50 nM; on CaM kinase II it was over 200000 nM. Further, the Ratio in experiment [2] is over 4000.
In the case of H-RKKYKPRRK-NH2, the IC50 in experiment [1] was 120 nM; on CaM kinase II it was over 200000 nM. Also, the Ratio in experiment [2] was over 1670.
On to `CC[C@H](C)[C@H](NC(=O)[C@H](CCCCN)NC(=O)[C@H](Cc1ccc(O)cc1)NC(=O)[C@H](CCCCN)NC(=O)[C@H](CCCCN)NC(=O)[C@@H](N)CCCNC(=N)N)C(=O)N[C@@H](CCCNC(=N)N)C(=O)N[C@@H](CCCNC(=N)N)C(=O)N[C@@H](CCCCN)C(N)=O`, for which the values for the half-inhibitory concentration (IC50) (in experiment [1]; on CaM kinase II) were 160 nM and 57400 nM, respectively.
As to `NCCCC[C@H](NC(=O)[C@H](CCCN=C(N)N)NC(=O)[C@H](CCCN=C(N)N)NC(=O)[C@H](Cc1ccc(O)cc1)NC(=O)[C@H](CCCCN)NC(=O)C1CCC(NC(=O)[C@H](CCCCN)NC(=O)[C@H](CCCCN)NC(=O)[C@@H](N)CCCN=C(N)N)CC1)C(N)=O` (stereo not given in full) (H-RKK[X1]KYRRK-NH2), the IC50 in experiment [1] was 1040 nM; on CaM kinase II it was over 200000 nM. Further, in experiment [2], the Ratio was over 192.
With H-RKKYKSRRK-NH2 [listing 2 of 2 here], the IC50 in experiment [1] came out at 150 nM.
H-RKKYKNRRK-NH2 [listing 1 of 2 here] displayed an IC50 in experiment [1] of 290 nM.
With H-RKKYKQRRK-NH2, the IC50 is 300 nM in experiment [1] and over 200000 nM at CaM kinase II. Besides, in experiment [2], the Ratio was over 667.
For H-RKKYKGRRK-NH2 [listing 1 of 2 here], in experiment [1], the IC50 was 310 nM.
In experiment [1], `N=C(N)NCCC[C@H](NC(=O)[C@H](CCCNC(=N)N)NC(=O)[C@H](Cc1ccc(O)cc1)NC(=O)C1CCC(NC(=O)C2CCC(NC(=O)[C@H](CCCCN)NC(=O)[C@H](CCCCN)NC(=O)[C@@H](N)CCCNC(=N)N)CC2)CC1)C(=O)N[C@@H](CCCCN)C(N)=O` (stereo not given in full) (H-RKK[X1][X1]YRRK-NH2) registered an IC50 of 2970 nM.
Regarding H-RKKYKLRRK-NH2, the IC50 came to 320 nM in experiment [1] and 132000 nM on CaM kinase II. Besides, the Ratio in experiment [2] is 413.
Turning to H-RKKYKDRRK-NH2, the IC50 was 610 nM in experiment [1] and over 200000 nM on CaM kinase II. The Ratio in experiment [2] is over 328.
As for `NCCCC[C@H](NC(=O)[C@H](CCCN=C(N)N)NC(=O)[C@H](CCCN=C(N)N)NC(=O)[C@H](Cc1ccc(O)cc1)NC(=O)C1CCC(NC(=O)[C@H](Cc2ccc(O)cc2)NC(=O)[C@H](CCCCN)NC(=O)[C@H](CCCCN)NC(=O)[C@@H](N)CCCN=C(N)N)CC1)C(N)=O` (stereo not given in full) (H-RKKY[X1]YRRK-NH2), the values for the IC50 (in experiment [1]; on CaM kinase II) were 40 nM and over 200000 nM, respectively. For the same molecule, the Ratio in experiment [2] was over 5000.
Take `NCCCC[C@H](NC(=O)[C@H](CCCN=C(N)N)NC(=O)[C@H](CCCN=C(N)N)NC(=O)C1CCC(NC(=O)C2CCC(NC(=O)[C@H](Cc3ccc(O)cc3)NC(=O)[C@H](CCCCN)NC(=O)[C@H](CCCCN)NC(=O)[C@@H](N)CCCN=C(N)N)CC2)CC1)C(N)=O` (stereo not given in full) (H-RKKY[X1][X1]RRK-NH2): the results for the IC50 (in experiment [1]; on CaM kinase II) were 110 nM and over 200000 nM, respectively. In experiment [2], the Ratio is over 1820.
With H-RKKYKNRRK-NH2 [listing 2 of 2 here], the Ratio in experiment [2] is over 690. On CaM kinase II, the IC50 was over 200000 nM.
As for `NCCCC[C@H](NC(=O)[C@H](CCCN=C(N)N)NC(=O)[C@H](CCCN=C(N)N)NC(=O)C1CCC(NC(=O)[C@H](CCCCN)NC(=O)[C@H](Cc2ccc(O)cc2)NC(=O)[C@H](CCCCN)NC(=O)[C@H](CCCCN)NC(=O)[C@@H](N)CCCN=C(N)N)CC1)C(N)=O` (stereo not given in full) (H-RKKYK[X1]RRK-NH2), the IC50 was 270 nM in experiment [1] and over 200000 nM on CaM kinase II. Further, the Ratio in experiment [2] is over 741.
As to `NCCCC[C@H](NC(=O)[C@H](CCCN=C(N)N)NC(=O)[C@H](CCCN=C(N)N)NC(=O)C1CCC(NC(=O)C2CCC(NC(=O)C3CCC(NC(=O)[C@H](CCCCN)NC(=O)[C@H](CCCCN)NC(=O)[C@@H](N)CCCN=C(N)N)CC3)CC2)CC1)C(N)=O` (stereo not given in full) (H-RKK[X1][X1][X1]RRK-NH2), the Ratio in experiment [2] was over 10. The IC50 on CaM kinase II was over 200000 nM.
Consider H-RKKYKMRRK-NH2 [listing 1 of 2 here], for which, in experiment [2], the Ratio was over 1250. The IC50 on CaM kinase II was over 200000 nM.
With H-RKKYKVRRK-NH2 [listing 1 of 2 here], the Ratio in experiment [2] was over 556. At CaM kinase II, the IC50 was over 200000 nM.
H-RKKYKMRRK-NH2 [listing 2 of 2 here] yielded an IC50 in experiment [1] of 160 nM.
With H-RKKYKWRRK-NH2, the IC50 is 200 nM in experiment [1] and 26700 nM at CaM kinase II. For the same molecule, in experiment [2], the Ratio worked out at 134.
Consider `C[C@H](O)[C@H](NC(=O)[C@H](CCCCN)NC(=O)[C@H](Cc1ccc(O)cc1)NC(=O)[C@H](CCCCN)NC(=O)[C@H](CCCCN)NC(=O)[C@@H](N)CCCN=C(N)N)C(=O)N[C@@H](CCCN=C(N)N)C(=O)N[C@@H](CCCN=C(N)N)C(=O)N[C@@H](CCCCN)C(N)=O`, for which the Ratio in experiment [2] is over 274.
Take H-RKKYKFRRK-NH2: the IC50 in experiment [1] was 150 nM; at CaM kinase II it was over 200000 nM. Also, in experiment [2], the Ratio is over 1330.
`NCCCC[C@H](NC(=O)[C@H](CCCN=C(N)N)NC(=O)[C@H](CCCN=C(N)N)NC(=O)[C@H](Cc1ccc(O)cc1)NC(=O)C1CCC(NC(=O)C2CCC(NC(=O)[C@H](CCCCN)NC(=O)[C@H](CCCCN)NC(=O)[C@@H](N)CCCN=C(N)N)CC2)CC1)C(N)=O` (stereo not given in full) (H-RKK[X1][X1]YRRK-NH2): in experiment [2], the Ratio is over 67. Moreover, the IC50 on CaM kinase II is over 200000 nM.
Take H-RKKYKARRK-NH2: the values for the IC50 (in experiment [1]; at CaM kinase II) were 420 nM and over 200000 nM, respectively. The Ratio in experiment [2] was over 476.
Regarding `C[C@@H](O)[C@H](NC(=O)[C@H](CCCCN)NC(=O)[C@H](Cc1ccc(O)cc1)NC(=O)[C@H](CCCCN)NC(=O)[C@H](CCCCN)NC(=O)[C@@H](N)CCCN=C(N)N)C(=O)N[C@@H](CCCN=C(N)N)C(=O)N[C@@H](CCCN=C(N)N)C(=O)N[C@@H](CCCCN)C(N)=O`, the values for the IC50 (in experiment [1]; at CaM kinase II) were 730 nM and over 200000 nM, respectively.
For H-RKKYKKRRK-NH2, the figures for the IC50 (in experiment [1]; at CaM kinase II) were 220 nM and over 200000 nM, respectively. Further, the Ratio in experiment [2] was over 909.
The molecule H-RKKYKVRRK-NH2 [listing 2 of 2 here] registered an IC50 in experiment [1] of 360 nM.
For H-RKKYKERRK-NH2, the IC50 is 870 nM in experiment [1] and over 200000 nM on CaM kinase II. For the same molecule, the Ratio in experiment [2] was over 230.
Turning to H-RKKYKGRRK-NH2 [listing 2 of 2 here], the Ratio in experiment [2] was over 645. Moreover, the IC50 on CaM kinase II is over 200000 nM.
